This passage reports MIC, IC50 and Activity results from ChEMBL document CHEMBL4330087, “Synthesis, antimicrobial activity, attenuation of aminoglycoside resistance in MRSA, and ribosomal A-site binding of pyrene-neomycin conjugates” (Eur J Med Chem, 2019).

Broadly, the MIC is the lowest concentration that inhibits growth of the organism. Broadly, the IC50 is the concentration that inhibits the measured activity by half.

Each structure is given as a SMILES string. In brackets after ≈: the same amount, converted by molar mass. Activity calls are given as the source filed them. The rule behind the calls is not given here.

Data set [1] concerns Staphylococcus aureus. Briefly: Antibacterial activity against NEO-sensitive Staphylococcus aureus 25923 after 15 to 20 hrs by CLSI protocol based microdilution assay. The class given is functional. A digest of the protocol:
(§1)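 CLSI broth microdilution on exponential-phase bacteria at ~3×10^5 cells/mL in cation-adjusted Mueller-Hinton broth. Serial 2-fold dilutions gave final concentrations of 50 to 0.78 μM; compound stocks were 10× in 10% DMSO. Incubated at 37 °C for 15-20 h, growth read at A595. Percent inhibition averaged over triplicates; MIC in μM.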
A general note: In broth dilution the organism is exposed to a series of concentrations in liquid medium.

Data set [2] can be described thus: Displacement of F-NEO from human mitochondrial rRNA-A site C1410U mutant after 10 to 20 mins by fluorescence assay. A digest of the protocol:
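A 100 nM F-NEO:A-site RNA complex in 10 mM HEPES, 50 mM NaCl, 0.04 mM EDTA, pH 7.0 was titrated with 2-fold dilutions of ligand from 20 to 0.009 μM, or from 60 or 40 μM for weaker ligands. Incubated 10-20 min at room temperature, fluorescence read at ex 485/em 525 nm. IC50 from dose-response curve fit.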

The test system of data set [3] is Staphylococcus aureus. Briefly: Antibacterial activity against NEO-sensitive Staphylococcus aureus harboring NorA mutant after 15 to 20 hrs by CLSI protocol based microdilution assay. The class given is functional. Summed up:
as §1

For data set [4], the system named is Staphylococcus epidermidis. Briefly: Antibacterial activity against NEO-sensitive Staphylococcus epidermidis 12384 after 15 to 20 hrs by CLSI protocol based microdilution assay. The format is functional. A digest of the protocol: as §1
Data set [5] has as its system Staphylococcus aureus. Briefly: Antibacterial activity against methicillin-resistant Staphylococcus aureus 33591 after 15 to 20 hrs by CLSI protocol based microdilution assay. The class given is functional. A digest of the protocol: as §1
Data set [6] concerns Staphylococcus aureus. Briefly: Antibacterial activity against methicillin-resistant Staphylococcus aureus A960649 after 15 to 20 hrs by CLSI protocol based microdilution assay. The class given is functional. Summed up:
as §1

In data set [7] the test system is Staphylococcus aureus. Briefly: Antibacterial activity against methicillin-resistant Staphylococcus aureus SU-5 after 15 to 20 hrs by CLSI protocol based microdilution assay. The format is functional. Summed up:
as §1

The subject of data set [8] is Staphylococcus aureus. Briefly: Antibacterial activity against methicillin-resistant Staphylococcus aureus M0602 after 15 to 20 hrs by CLSI protocol based microdilution assay. The class given is functional. A digest of the protocol: as §1
Another data set concerns Streptococcus pyogenes. Description: Antibacterial activity against NEO-resistant Streptococcus pyogenes C203 after 15 to 20 hrs by CLSI protocol based microdilution assay. The class given is functional. A digest of the protocol: as §1
For data set [9], the system named is Bacillus anthracis. Briefly: Antibacterial activity against NEO-sensitive Bacillus anthracis BA852 after 15 to 20 hrs by CLSI protocol based microdilution assay. The format is functional. Summed up:
as §1

The test system of data set [10] is Mycolicibacterium smegmatis. Briefly: Antibacterial activity against NEO-sensitive Mycobacterium smegmatis after 15 to 20 hrs by CLSI protocol based microdilution assay. The class given is functional. Summed up:
as §1

Data set [11] relates to Escherichia coli. Briefly: Antibacterial activity against NEO-sensitive Escherichia coli ATCC 25922 after 15 to 20 hrs by CLSI protocol based microdilution assay. The format is functional. Summed up:
as §1

The subject of data set [12] is Escherichia coli. Description: Antibacterial activity against NEO-sensitive Escherichia coli harboring TolC mutant after 15 to 20 hrs by CLSI protocol based microdilution assay. The class given is functional. Summed up: as §1
Data set [13] relates to Escherichia coli. Briefly: Antibacterial activity against multidrug-resistant Escherichia coli H4H after 15 to 20 hrs by CLSI protocol based microdilution assay. The format is functional. Summed up: as §1
In data set [14] the test system is Bacillus anthracis. Briefly: Antibacterial activity against NEO-sensitive Bacillus anthracis BA852 at 6.25 uM after 15 to 20 hrs by CLSI protocol based microdilution assay relative to control. The format is functional. Summed up: (§2)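 Exponential-phase cultures were exposed to 6.25 μM compound in duplicate with neomycin as reference, at 37 °C in a humidified incubator for 15-20 h. Broth and culture controls received sterile water with 1% DMSO. Percent growth inhibition was calculated against the growth and background controls.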

For data set [15], the system named is Escherichia coli. Briefly: Antibacterial activity against multidrug-resistant Escherichia coli H4H at 6.25 uM after 15 to 20 hrs by CLSI protocol based microdilution assay relative to control. The format is functional. A digest of the protocol:
as §2

Data set [16] deals with Escherichia coli. Description: Antibacterial activity against Escherichia coli O157:H7 at 6.25 uM after 15 to 20 hrs by CLSI protocol based microdilution assay relative to control. The class given is functional. A digest of the protocol: as §2
The subject of data set [17] is Ribosomal RNA A-site. Description: Binding affinity to rRNA-A site in Escherichia coli S30 extract assessed as inhibition of protein translation after 20 mins. The format is nucleic-acid assay.
For data set [18], the system named is Ribosomal RNA A-site. Description: Binding affinity to rRNA-A site in human MDA-MB-231 cells assessed as inhibition of protein translation. The format is cell-based.
A further data set concerns Klebsiella pneumoniae. Briefly: Antibacterial activity against Klebsiella pneumoniae NR-151410 at 6.25 uM after 15 to 20 hrs by CLSI protocol based microdilution assay relative to control. The class given is functional. A digest of the protocol:
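Single-concentration screen at 6.25 μM against exponential-phase cultures, in duplicate, with NEO as reference. Enterococcus was grown in BHI broth, M. smegmatis in TS broth with 0.05% Tween 80, and all other strains in TS broth. The 1% DMSO water vehicle was added to broth (background) and culture (growth control). Incubation was 37 °C, humidified, 15-20 h. Result is percent growth inhibition.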

Data set [19] relates to Staphylococcus aureus. Briefly: Antibacterial activity against NEO-sensitive Staphylococcus aureus C2 after 15 to 20 hrs by CLSI protocol based microdilution assay. The class given is functional. Summed up:
(§3)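 CLSI broth microdilution MIC in triplicate on exponential-phase cells, ~3×10^5 cells per mL in cation-adjusted Mueller-Hinton broth. Compound was added from 10× stocks in 10% DMSO as serial 2-fold dilutions, final 50 to 0.78 μM. Plates were incubated at 37 °C, humidified, 15-20 h. Growth was read as absorbance at 595 nm, and percent inhibition was averaged over triplicates.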

Data set [20] relates to Staphylococcus aureus. Description: Antibacterial activity against NEO-sensitive Staphylococcus aureus C1 after 15 to 20 hrs by CLSI protocol based microdilution assay. The class given is functional. A digest of the protocol:
as §3

Data set [21] concerns Staphylococcus aureus. Briefly: Antibacterial activity against NEO-sensitive Staphylococcus aureus NRS77 after 15 to 20 hrs by CLSI protocol based microdilution assay. The format is functional. A digest of the protocol:
as §3

Data set [22] is described as follows: Toxicity in Caenorhabditis elegans infected with methicillin-resistant Staphylococcus aureus assessed as effect on nematode larvae viability by measuring decrease in formazan production at 6.25 to 50 uM after 24 hrs by MTT assay relative to control.
Data set [23] is described as follows: Toxicity in Caenorhabditis elegans infected with methicillin-resistant Staphylococcus aureus assessed as effect on nematode larvae viability by measuring decrease in formazan production at 3.13 to 1.56 uM after 24 hrs by MTT assay. Background: Formazan colour is commonly taken as a measure of viable cells.

As for `NC[C@@H]1O[C@H](O[C@H]2[C@@H](O)[C@H](O[C@@H]3[C@@H](O)[C@H](N)C[C@H](N)[C@H]3O[C@H]3O[C@H](CN)[C@@H](O)[C@H](O)[C@H]3N)O[C@@H]2CSCCNC(=S)NCCCCCCNC(=O)CCCc2ccc3ccc4cccc5ccc2c3c45)[C@H](N)[C@@H](O)[C@@H]1O`, the MIC with Staphylococcus aureus [1] turned out to be 6.25 µM (≈ 6.89 µg/mL); in the data set on Staphylococcus aureus [3] it was 6.25 µM (≈ 6.89 µg/mL); in [4], 3.13 µM (≈ 3.45 µg/mL); with Staphylococcus aureus [5], 25 µM (≈ 27.6 µg/mL); against Staphylococcus aureus [6] it was 25 µM (≈ 27.6 µg/mL); in the data set on Staphylococcus aureus [7], 50 µM (≈ 55.1 µg/mL). The MIC is 25 to 50 µM (≈ 27.6 to 55.1 µg/mL) in the data set on Staphylococcus aureus [8]; 3.13 µM (≈ 3.45 µg/mL) with Bacillus anthracis [9]; 6.25 µM (≈ 6.89 µg/mL) in [10]; above 25 µM against Escherichia coli [11]; 1.56 to 3.13 µM (≈ 1.72 to 3.45 µg/mL) against Escherichia coli [12]; above 25 µM in the data set with Escherichia coli [13]. The IC50 in data set [2] stood at 180 nM; in the data set with Ribosomal RNA A-site [17] it was 213 nM; in the data set with Ribosomal RNA A-site [18], 213 nM. Besides, the MIC entry with Streptococcus pyogenes is “inactive”. Moreover, the Activity was 100% with Bacillus anthracis [14], 5 - 30% in the data set with Escherichia coli [15], 0% in the data set with Escherichia coli [16] and 33% in the data set on Klebsiella pneumoniae.

Take `NC[C@@H]1O[C@H](O[C@H]2[C@@H](O)[C@H](O[C@@H]3[C@@H](O)[C@H](N)C[C@H](N)[C@H]3O[C@H]3O[C@H](CN)[C@@H](O)[C@H](O)[C@H]3N)O[C@@H]2CSCCNC(=O)Cc2ccc3ccc4cccc5ccc2c3c45)[C@H](N)[C@@H](O)[C@@H]1O`: the values for the IC50 (in [2]; in the data set with Ribosomal RNA A-site [17]; in the data set on Ribosomal RNA A-site [18]) were 70 nM, 269 nM and 269 nM, respectively. Besides, the MIC in the data set on Staphylococcus aureus [3] is 6.25 to 12.5 µM (≈ 5.73 to 11.5 µg/mL); in [4], 6.25 µM (≈ 5.73 µg/mL); with Staphylococcus aureus [6] it was 12.5 µM (≈ 11.5 µg/mL); with Staphylococcus aureus [7], 25 µM (≈ 22.9 µg/mL); in the data set with Staphylococcus aureus [8], 25 µM (≈ 22.9 µg/mL); with Bacillus anthracis [9], 6.25 µM (≈ 5.73 µg/mL). Also, the MIC in data set [10] is 6.25 µM (≈ 5.73 µg/mL); in the data set with Escherichia coli [11] it was above 25 µM; in the data set with Escherichia coli [12] it was 6.25 µM (≈ 5.73 µg/mL); in the data set on Escherichia coli [13] it was above 25 µM; against Staphylococcus aureus [19] it was 12.5 µM (≈ 11.5 µg/mL); against Staphylococcus aureus [20], 12.5 µM (≈ 11.5 µg/mL). In the data set on Staphylococcus aureus [21], this compound showed an MIC of 3.2 µM (≈ 2.93 µg/mL). Moreover, the MIC result with Streptococcus pyogenes was “inactive”. The Activity in the data set on Bacillus anthracis [14] was 100%; in [22], 50 to 75%; in data set [23], “Non-Toxic”; in the data set on Klebsiella pneumoniae it was 23%.

Take `NC[C@@H]1O[C@H](O[C@H]2[C@@H](O)[C@H](O[C@@H]3[C@@H](O)[C@H](N)C[C@H](N)[C@H]3O[C@H]3O[C@H](CN)[C@@H](O)[C@H](O)[C@H]3N)O[C@@H]2CNC(=O)CCCc2ccc3ccc4cccc5ccc2c3c45)[C@H](N)[C@@H](O)[C@@H]1O`: the MIC against Staphylococcus aureus [1] came to 12.5 µM (≈ 11 µg/mL); in the data set with Staphylococcus aureus [3], 12.5 µM (≈ 11 µg/mL); in [4], 12.5 µM (≈ 11 µg/mL); in the data set with Staphylococcus aureus [5], 12.5 µM (≈ 11 µg/mL); against Staphylococcus aureus [6] it was 12.5 µM (≈ 11 µg/mL); against Staphylococcus aureus [7], 25 µM (≈ 22.1 µg/mL). Moreover, the minimum inhibitory concentration (MIC) is 25 µM (≈ 22.1 µg/mL) in the data set on Staphylococcus aureus [8]; 25 µM (≈ 22.1 µg/mL) against Streptococcus pyogenes; 12.5 µM (≈ 11 µg/mL) in the data set on Bacillus anthracis [9]; 12.5 µM (≈ 11 µg/mL) in data set [10]; above 25 µM in the data set with Escherichia coli [11]; 12.5 µM (≈ 11 µg/mL) against Escherichia coli [12]. The minimum inhibitory concentration (MIC) in the data set with Escherichia coli [13] is above 25 µM. For the same compound, in data set [2], the IC50 is 149 nM. Also, the Activity turned out to be 23% with Bacillus anthracis [14], 0% in the data set with Escherichia coli [15], 0% in the data set with Escherichia coli [16] and 12% with Klebsiella pneumoniae.
